Residue numbers refer to the chain shown, from its start. Active and inactive are the calls of the source. The rule behind the calls is not given here.
Experiments:
Neuromedin-K receptor [1] = target: Neuromedin-K receptor (Homo sapiens, UniProt P29371, Y247A); experiment: Binding affinity to human NK3 Y247A mutant expressed in HEK293 cells
Substance-P receptor [2] = target: T1, Substance-P receptor (Homo sapiens, UniProt P25103)
Substance-P receptor [3] = target: T1, Substance-P receptor; experiment: Noncompetitive inhibition of wild type human NK1 receptor expressed in HEK293 cells assessed as decrease in SP1-induced [3H]IP accumulation after 20 mins; format: cell-based
Neuromedin-K receptor [4] = target: T2, Neuromedin-K receptor (Homo sapiens, UniProt P29371); experiment: Displacement of [3H]osanetant from wild type human NK3 receptor expressed in HEK293 cells; format: cell-based
T2 sequence (P29371 whole entry): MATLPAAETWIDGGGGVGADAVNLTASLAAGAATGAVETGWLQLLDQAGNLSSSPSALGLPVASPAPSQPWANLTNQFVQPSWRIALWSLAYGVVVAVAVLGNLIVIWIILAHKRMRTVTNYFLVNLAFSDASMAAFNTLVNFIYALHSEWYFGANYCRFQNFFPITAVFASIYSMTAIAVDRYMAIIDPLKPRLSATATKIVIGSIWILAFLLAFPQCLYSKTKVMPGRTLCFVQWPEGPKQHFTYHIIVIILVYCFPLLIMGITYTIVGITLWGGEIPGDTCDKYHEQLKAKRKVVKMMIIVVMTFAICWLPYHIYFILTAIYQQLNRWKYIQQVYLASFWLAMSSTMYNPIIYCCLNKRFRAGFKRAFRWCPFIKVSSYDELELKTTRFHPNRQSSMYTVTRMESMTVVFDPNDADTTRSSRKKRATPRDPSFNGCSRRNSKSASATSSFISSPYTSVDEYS

Substance-P receptor [5] = target: T1, Substance-P receptor; experiment: Displacement of radioligand [3H]SP from wild type human NK1 receptor expressed in HEK293 cells; format: cell-based
Summary of the method: (§1)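 Membranes from transiently transfected HEK293 cells, 2.5 μg protein/well, in 50 mM HEPES pH 7.4 with 3 mM MnCl2, phosphoramidon, leupeptin and 0.04% BSA. 10 competitor concentrations (0.0003–10 μM), 90 min at rt. Nonspecific binding with 10 μM NK1 antagonist. Filtration, then scintillation counting. Ki by Cheng–Prusoff. Three experiments, each in duplicate.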

Substance-P receptor [6] = target: Substance-P receptor (Homo sapiens, UniProt P25103, F264Y); experiment: Displacement of radioligand [3H]SP from human NK1 F264Y6.51 mutant expressed in HEK293 cells; format: cell-based
Sequence of Substance-P receptor (Homo sapiens, UniProt P25103, F264Y) (P25103 whole entry F264Y): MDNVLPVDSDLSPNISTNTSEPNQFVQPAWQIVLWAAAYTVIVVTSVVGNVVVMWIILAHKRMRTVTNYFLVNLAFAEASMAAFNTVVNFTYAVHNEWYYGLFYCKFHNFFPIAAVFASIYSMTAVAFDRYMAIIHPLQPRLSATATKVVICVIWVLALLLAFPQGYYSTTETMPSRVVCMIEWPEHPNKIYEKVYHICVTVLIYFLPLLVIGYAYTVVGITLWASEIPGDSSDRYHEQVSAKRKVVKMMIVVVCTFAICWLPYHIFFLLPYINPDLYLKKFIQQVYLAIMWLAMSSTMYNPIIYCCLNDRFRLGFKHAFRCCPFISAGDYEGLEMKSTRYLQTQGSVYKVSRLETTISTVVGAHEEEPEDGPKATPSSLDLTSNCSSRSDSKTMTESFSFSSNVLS
Summary of the method: as §1

[7] = tested on: T3, Neuromedin-K receptor (Homo sapiens), P29371 [H316W]; experiment: Antagonist activity at human NK3 H316W6.52 mutant expressed in HEK293 cells assessed as decrease in [MePhe7]NKB-induced [3H]IP accumulation after 20 mins; format: functional, cell-based
T3 sequence (whole entry): T2 sequence (P29371 whole entry) with H316W
Summary of the method: (§2)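 HEK293 cells transiently expressing human NK3 WT or mutant, labeled with myo-[³H]inositol in LiCl buffer. Antagonist preincubated 20 min at 37 °C, then [MePhe⁷]NKB (0.01 nM–1 μM) added for 45 min at 37 °C. [³H]IP read by SPA beads. Schild analysis of EC50 shift and Emax depression across increasing antagonist concentrations gives pA2, slope and mode of antagonism.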

HEK293 [8] = experiment: Selectivity ratio of Ki for human NK3 Y247F mutant expressed in HEK293 cells to Ki for wild type human NK3 receptor expressed in HEK293 cells; format: cell-based
Neuromedin-K receptor [9] = target: T4, Neuromedin-K receptor (Homo sapiens, UniProt P29371, Y315F); experiment: Displacement of radioligand [3H]osanetant at human NK3 Y315F6.51 mutant expressed in HEK293 cells; format: cell-based
T4 sequence (P29371 whole entry Y315F): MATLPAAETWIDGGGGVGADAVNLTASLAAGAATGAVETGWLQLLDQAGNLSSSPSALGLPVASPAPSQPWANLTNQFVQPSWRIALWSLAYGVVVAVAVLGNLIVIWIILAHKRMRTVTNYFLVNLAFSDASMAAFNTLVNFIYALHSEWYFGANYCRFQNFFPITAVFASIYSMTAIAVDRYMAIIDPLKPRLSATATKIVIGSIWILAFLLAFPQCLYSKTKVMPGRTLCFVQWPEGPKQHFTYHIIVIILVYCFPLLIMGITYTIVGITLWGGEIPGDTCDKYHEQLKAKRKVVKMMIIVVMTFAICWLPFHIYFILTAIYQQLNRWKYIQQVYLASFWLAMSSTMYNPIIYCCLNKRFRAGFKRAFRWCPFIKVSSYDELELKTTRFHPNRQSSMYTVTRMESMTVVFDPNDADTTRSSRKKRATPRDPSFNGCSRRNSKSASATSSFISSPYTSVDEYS

Neuromedin-K receptor [10] = target: Neuromedin-K receptor (Homo sapiens, UniProt P29371, Y247W); experiment: Displacement of radioligand [3H]osanetant at human NK3 Y247W mutant expressed in HEK293 cells; format: cell-based
Sequence of Neuromedin-K receptor (Homo sapiens, UniProt P29371, Y247W) (P29371 whole entry Y247W): as the sequence (P29371 whole entry Y315F) above, with Y247W, F315Y counted along it

[11] = tested on: Substance-P receptor (Homo sapiens), P25103 [F264Y]; experiment: Noncompetitive inhibition of human NK1 F264Y6.51 mutant receptor expressed in HEK293 cells assessed as decrease in SP1-induced [3H]IP accumulation after 20 mins; format: cell-based
Sequence of Substance-P receptor (Homo sapiens), P25103 [F264Y] (P25103 whole entry F264Y): as the sequence (P25103 whole entry F264Y) above

HEK293 [12] = experiment: Selectivity ratio of Ki for human NK3 Y247W mutant expressed in HEK293 cells to Ki for wild type human NK3 receptor expressed in HEK293 cells; format: cell-based
Neuromedin-K receptor [13] = target: T5, Neuromedin-K receptor (Homo sapiens, UniProt P29371, Y247F); experiment: Displacement of radioligand [3H]osanetant at human NK3 Y247F mutant expressed in HEK293 cells; format: cell-based
T5 sequence (P29371 whole entry Y247F): as the sequence (P29371 whole entry Y315F) above, with Y247F, F315Y counted along it

Neuromedin-K receptor [14] = target: Neuromedin-K receptor (Homo sapiens, UniProt P29371, H316F); experiment: Displacement of radioligand [3H]osanetant at human NK3 H316F mutant expressed in HEK293 cells; format: cell-based
Sequence of Neuromedin-K receptor (Homo sapiens, UniProt P29371, H316F) (P29371 whole entry H316F): as the sequence (P29371 whole entry Y315F) above, with F315Y, H316F counted along it

HEK293 [15] = experiment: Selectivity ratio of Ki for human NK3 H316F mutant expressed in HEK293 cells to Ki for wild type human NK3 receptor expressed in HEK293 cells; format: cell-based
HEK293 [16] = experiment: Selectivity ratio of Ki for wild type human NK3 receptor expressed in HEK293 cells to Ki for human NK3 Y315F6.51 mutant expressed in HEK293 cells; format: cell-based
Neuromedin-K receptor [17] = target: Neuromedin-K receptor (Homo sapiens, UniProt P29371, H316W); experiment: Displacement of radioligand [3H]osanetant at human NK3 H316W mutant expressed in HEK293 cells; format: cell-based
Sequence of Neuromedin-K receptor (Homo sapiens, UniProt P29371, H316W) (P29371 whole entry H316W): as the sequence (P29371 whole entry Y315F) above, with F315Y, H316W counted along it

Neuromedin-K receptor [18] = target: T5, Neuromedin-K receptor; experiment: Competitive inhibition at human NK3 Y247F5.38 mutant expressed in HEK293 cells assessed as decrease in [MePhe7]NKB-induced [3H]IP accumulation after 20 mins; format: cell-based; conditions: read-out: pA2 (converted)
Neuromedin-K receptor [19] = target: T2, Neuromedin-K receptor; experiment: Competitive inhibition at wild type human NK3 expressed in HEK293 cells assessed as decrease in [MePhe7]NKB-induced [3H]IP accumulation after 20 mins; format: cell-based; conditions: read-out: pA2 (converted)
Summary of the method: as §2

[20] = tested on: T6, Neuromedin-K receptor (Homo sapiens), P29371 [Y315F]; experiment: Noncompetitive inhibition at human NK3 Y315F6.51 mutant expressed in HEK293 cells assessed as decrease in [MePhe7]NKB-induced [3H]IP accumulation after 20 mins; format: cell-based
T6 sequence (whole entry): T2 sequence (P29371 whole entry) with Y315F
Summary of the method: as §2

Neuromedin-K receptor [21] = target: T4, Neuromedin-K receptor; experiment: Competitive inhibition at human NK3 Y315F6.51 mutant expressed in HEK293 cells assessed as decrease in [MePhe7]NKB-induced [3H]IP accumulation after 20 mins; format: cell-based; conditions: read-out: pA2 (converted)
Summary of the method: as §2

T1 sequence (P25103 whole entry): as the sequence (P25103 whole entry F264Y) above, with Y264F counted along it
Sequence of Neuromedin-K receptor (Homo sapiens, UniProt P29371, Y247A) (P29371 whole entry Y247A): as the sequence (P29371 whole entry Y315F) above, with Y247A, F315Y counted along it

SMILES	inhibition (Substance-P receptor [3])	Ki (Neuromedin-K receptor [4]) [nM]	Ki (Substance-P receptor [5]) [nM]	Ki (Substance-P receptor [6]) [nM]	Ki (Neuromedin-K receptor [9]) [nM]	inhibition [11]	Kb (Neuromedin-K receptor [19]) [nM]	Ratio Ki (HEK293 [16])	other results
[3H]c1cccc(C2(N(C)C(C)=O)CCN(CCC[C@]3(c4ccc(Cl)c(Cl)c4)CCCN(C(=O)c4ccccc4)C3)CC2)c1									Kd (Neuromedin-K receptor [1]): Not Active
COc1ccccc1CN[C@H]1C2CCN(CC2)[C@H]1C(c1ccccc1)c1ccccc1 [CP-96345]		> 10000							
Cc1cc(F)ccc1-c1cc(N2CCC3(CC2)OCCS3(=O)=O)ncc1N(C)C(=O)C(C)(C)c1cc(C(F)(F)F)cc(C(F)(F)F)c1	Active	3.5	1.4	1.7	1	Active	97.7	3.5	Kb (Neuromedin-K receptor [21]): 37.2 nM

Second part, led by results:

inhibition (Substance-P receptor [3])	Ki (Neuromedin-K receptor [4]) [nM]	Ki (Substance-P receptor [5]) [nM]	Ki (Substance-P receptor [6]) [nM]	Ki (Neuromedin-K receptor [9]) [nM]	inhibition [11]	Kb (Neuromedin-K receptor [19]) [nM]	SMILES	Ratio Ki (HEK293 [16])	other results
Active	454						C[C@@H](O[C@H]1OCCN(Cc2n[nH]c(=O)[nH]2)[C@H]1c1ccc(F)cc1)c1cc(C(F)(F)F)cc(C(F)(F)F)c1 [APREPITANT]		T1/2 (Substance-P receptor [2]): 2.57 h
Active	1.7	0.3	0.5	0.2	Active	16.2	Cc1cc(F)ccc1-c1cc(N2CCN(S(C)(=O)=O)[C@@H](C)C2)ncc1N(C)C(=O)C(C)(C)c1cc(C(F)(F)F)cc(C(F)(F)F)c1	8.5	Activity [7]: inactive; Ratio Ki (HEK293 [8]): 1.1; Ki (Neuromedin-K receptor [10]): 5.1 nM; Ratio Ki (HEK293 [12]): 3; Ki (Neuromedin-K receptor [13]): 1.8 nM; Ki (Neuromedin-K receptor [14]): 19.7 nM; Ratio Ki (HEK293 [15]): 11.6; Ki (Neuromedin-K receptor [17]): > 10000 nM; Kb (Neuromedin-K receptor [18]): 47.9 nM; inhibition [20]: Active

Reference: ChEMBL document CHEMBL2203099, “Identification of a crucial amino acid in the helix position 6.51 of human tachykinin neurokinin 1 and 3 receptors contributing to the insurmountable mode of antagonism by dual NK₁/NK₃ antagonists” (J Med Chem, 2012)
